ABCB1 inh: blocks JC-1 efflux by human ABCB1 transporter. inhibition, % at 6.6 µM. CCRF-Adr cells, flow cytometry. P08183. 190,000 compounds, 0.067% hits; in the data active means inhibition above about 40%;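 further: 0% = vehicle and 100% = reference inhibitor; higher value means more JC-1 retained so stronger ABCB1 efflux block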
bCat nuc transl: alters nuclear translocation of beta-catenin in HeLa cells | 190,000 compounds, 0.3% hits | immunofluorescence imaging | nuclear translocation activity, % at 5 µM;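 active means nuclear translocation activity above 50% at 5 µM, with a well cell count of 50 or more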;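 further: per-cell ratio of nuclear to cytoplasmic median beta-catenin stain intensity; plate controls were DMSO negative control for no effect and GSK-3 inhibitor IX positive control for full effect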
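Read-out: Nuclear/cytoplasmic beta-catenin signal ratio, % activation | Assay system: Human HeLa cell line | Times: 24 h compound exposure at 37°C, 5% CO2 | Signal: Fluorescence imaging of beta-catenin antibody stain plus DAPI | Dosing: 5 µM primary, 0.02–20 µM confirmation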
Autophagy mod: alters autophagy in cells | MEF GFP-LC3 puncta imaging; test concentration mostly 10 µM | calls only at 10 µM (by protocol) | 190,000 compounds, 0.98% hits | AID 463193;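 active means percentage of spot-positive cells more than 3 SD above its plate mean, without a fluorescence outlier flag or 80% toxicity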;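 further: spot-positive cell cutoff set from DMSO-treated cells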
ABCG2 block: blocks JC-1 efflux by human ABCG2 transporter; inhibition, % at 6.6 µM; 190,000 compounds, 0.1% hits; IgMXP3 cells, flow cytometry;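 active means inhibition above 80%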;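 further: 0% = DMSO and 100% = nicardipine control wells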
Target sequence (Q9UNQ0 whole entry, looked up): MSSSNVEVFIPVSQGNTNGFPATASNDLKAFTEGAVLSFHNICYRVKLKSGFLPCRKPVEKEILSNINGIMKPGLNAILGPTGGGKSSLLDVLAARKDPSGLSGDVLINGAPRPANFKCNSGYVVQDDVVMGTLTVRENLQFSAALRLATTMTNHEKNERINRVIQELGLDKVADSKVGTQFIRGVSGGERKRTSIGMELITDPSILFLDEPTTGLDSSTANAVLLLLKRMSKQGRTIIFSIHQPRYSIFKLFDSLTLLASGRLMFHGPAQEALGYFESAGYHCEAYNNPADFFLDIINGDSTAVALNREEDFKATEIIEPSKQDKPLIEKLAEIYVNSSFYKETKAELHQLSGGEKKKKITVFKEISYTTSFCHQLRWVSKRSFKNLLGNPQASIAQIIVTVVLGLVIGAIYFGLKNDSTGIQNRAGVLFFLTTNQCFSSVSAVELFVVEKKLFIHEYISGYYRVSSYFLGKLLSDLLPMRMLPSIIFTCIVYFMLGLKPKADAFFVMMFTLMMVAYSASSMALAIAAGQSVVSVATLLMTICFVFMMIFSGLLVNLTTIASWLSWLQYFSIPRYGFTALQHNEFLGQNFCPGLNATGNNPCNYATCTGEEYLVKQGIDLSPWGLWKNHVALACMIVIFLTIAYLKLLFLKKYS
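Assay system – ABCG2 IgMXP3 and barcoded ABCB1 CCRF-Adr cell mix · Input – 3 million cells/mL in well · Reagent – JC-1 fluorescent substrate · Compound – single test compound dose, 6.6 µM final · Timing – 10 min exposure at 25 °C with rotation, no wash · Detection – flow cytometry of retained JC-1 fluorescence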
MT stabilize HCS: microtubule stabilizers in HeLa cells | HeLa tubulin immunostaining HCS, 24 h; share of cells brighter than vehicle mean+2SD | % tubulin-high responders, % at 10 µM | 200,000 compounds, 0.83% hits | AID 2205;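 active means plate Z-score above 3 for both tubulin-high and condensed-nucleus cell shares, with cell loss under 80%, at 10 µM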;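 further: anti alpha tubulin signal scored within the nucleus-defined area of each cell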
Arbovirus inh: arbovirus infection inhibition; arbovirus infection cell-based antiviral screen; 200,000 compounds, 0.37% hits; inhibition, % at 10 µM; in the data active means inhibition above about 30%
Numbers without * were called inactive; i = inactive; . = no result shown; + = active, no number. A selection: hits, their analogues and other compounds. The true share with any hit is near 2.1%.

SMILES	ABCB1 inh	bCat nuc transl	Autophagy mod	ABCG2 block	MT stabilize HCS	Arbovirus inh
O=C(O)c1cc(-c2ccc(/C=C3\NC(=O)N(c4ccccc4)C3=O)o2)ccc1Cl	.	0.4	.	.	.	.
CC(Cc1cccs1)NC(=S)Nc1ccc(Cl)cc1 (stereo not given)	-0.1	0.4	i	1.9	2.8	-25.2
COc1ccccc1C(=O)N1CCN(c2cccc(Cl)c2)CC1	1.2	56.4*	i	6.1	31.1*	-14.0
CCOC(=O)N1CCN(c2c(N3CCN(c4cccc(C)c4C)CC3)c(=O)c2=O)CC1	0.8	.	+	1.5	5.7	-6.4
CN1Cc2cc(C(=O)c3cc(Cl)cc(CSc4ncccn4)c3O)cnc2NC1=O	1.4	67.1*	i	8.4	20.1*	-17.7
CN1CCN(c2ccc([N+](=O)[O-])cc2C(=O)N2CCCCC2)CC1	5.1	-3.5	i	3.1	3.5	11.8
COc1ccc(/C=N/OC(=O)Nc2ccccc2OC)cc1	0.6	-0.7	i	7.9	18.9*	-15.1
O=c1cc(-c2ccccc2)[nH]c2ccccc12	0.0	193.3*	i	1.7	31.8*	-17.7
C=C(C)C1Cc2cc3ccc(=O)oc3cc2O1 (stereo not given)	0.1	-0.6	i	6.4	3.2	-3.2
CC(NCc1ccc(-c2ccccc2)cc1)C(O)c1ccccc1 (stereo not given)	2.0	46.6	i	3.7	11.0	-44.1
COc1cc2c(cc1OC)CN(C(=O)c1ccc3nc[nH]c3c1)CC2	0.5	82.3*	i	3.7	17.9*	-2.0
Cc1cccc(N2CCN(C(=O)C3COc4ccccc4O3)CC2)c1C (stereo not given)	1.8	-2.6	i	8.9	2.0	36.4*
Cc1ccc(OCc2nnc(SCC(=O)c3ccccc3)n2Cc2ccco2)cc1	2.3	-1.3	i	4.3	9.2	1.6
Cc1ccc(C)n1-n1cnc2sc3c(c2c1=O)CCC3	0.1	.	i	0.5	3.5	7.8
COc1ccc(C2CC(=O)c3c(C)nc(N4CCN(Cc5ccccc5)CC4)nc3C2)cc1OC (stereo not given)	4.3	-0.3	i	5.1	3.4	-19.8
CC1CCN(c2ccc([N+](=O)[O-])cc2C(=O)O)CC1	1.4	-1.7	i	15.9	3.7	-4.0
COc1ccc(NC(=O)c2cc(-c3ccccc3OC)on2)cc1	0.7	144.6*	i	3.6	51.1*	-18.1
COc1ccc(Cl)cc1C(=O)NNC(=O)c1cccc([N+](=O)[O-])c1	1.0	0.4	i	22.1	2.9	-6.8
COc1ccc(NC(=S)NC(NC(=O)c2cccc3ccccc23)C(Cl)(Cl)Cl)c([N+](=O)[O-])c1 (stereo not given)	-0.4	.	+	1.9	3.1	-18.8
O=C(CCc1ccccc1)NC(c1cccs1)c1cc(Cl)c2cccnc2c1O (stereo not given)	0.3	-0.5	i	2.2	10.3*	-28.4
COc1ccc(Cc2nc3c4c(ncn3n2)Oc2c(ccc3ccccc23)C4c2ccc(OC)c(OC)c2)cc1 (stereo not given)	12.1	0.5	i	6.5	0.9	-7.9
O=C(N/N=C/c1cc(Cl)ccc1O)c1ccccc1Br	0.0	2.1	i	2.8	2.8	-15.2
CCN(CC)c1ccc(/C=C/C(=O)c2ccc(Br)cc2)cc1	3.2	-1.3	+	5.7	3.4	16.1
Cn1c(Cn2nnc3ccccc32)nnc1SCC(=O)Nc1nccs1	0.3	0.0	+	5.6	5.1	2.6
O=C(CSc1nnc(-c2cccnc2)n1C1CCCCC1)NC1CCCC1	0.5	2.1	+	11.3	2.1	7.5
SMILES	ABCB1 inh	bCat nuc transl	Autophagy mod	ABCG2 block	MT stabilize HCS	Arbovirus inh
O=C(O)c1ccc(-n2nc(C(F)(F)F)c3c2CCCC3)cc1	0.2	0.4	i	28.6	3.7	-2.1
CCCCC(=NCCc1c(C)[nH]c2ccccc12)C1=C(O)CC(c2ccccc2)CC1=O (stereo not given)	5.9	50.5*	i	19.4	9.4	-12.3
CN1CCN(CC(O)(c2ccc(Cl)cc2)c2ccc(Cl)cc2)CC1	0.9	-2.0	+	0.7	5.2	-28.5
Cc1c(Cl)cccc1NC(=O)c1cc(-c2ccccc2O)n[nH]1	-0.3	.	i	-1.3	3.0	30.5*
Cc1ccc2cccc(NC(=S)NC(=O)c3ccnn3C)c2n1	-0.3	3.3	i	2.3	2.4	0.9
O=C(c1cccc(F)c1)N1CCN(c2cccc(Cl)c2)CC1	0.1	.	i	18.9	21.5*	-8.1
CC(C)(C)n1ncc2c(=O)n(CC(=O)NCc3ccccc3)cnc21	0.0	-1.9	i	0.1	31.8*	-5.7
O=C(CN1C(=O)C2CC=CCC2C1=O)NCC(=O)Nc1ccc(F)c(F)c1F (stereo not given)	0.8	0.5	i	2.7	8.4	-3.2
CSc1nccc(-c2nn(-c3ccc(C)cc3)ccc2=O)n1	0.4	.	i	3.6	57.2*	-24.8
Cc1cc(C)c(C#N)c(SCc2nnc(-c3ccccc3[N+](=O)[O-])o2)n1	1.6	1.1	i	10.7	1.5	-27.8
CCOC(=O)C(c1ccccc1)C(Nc1ccc(Cl)c(Cl)c1)c1ccccn1 (stereo not given)	.	1.8	.	.	.	.
Cc1cc2ccccc2n1CCNC(=O)C(C)C	0.1	1.4	i	0.4	2.3	4.5
CCN(CC)c1cc(C)c2cc(NC(=O)c3cccs3)ccc2n1	-0.2	0.0	+	-0.4	2.7	-0.4
O=C(Nc1ccc2ccccc2c1)c1cccnc1	0.4	2.6	i	8.6	4.6	0.2
COc1ccc(-c2cc(C3CCN(C(=O)OC(C)(C)C)CC3)[nH]n2)cc1	1.3	-1.4	i	4.4	3.8	6.7
Cn1c(CC(=O)c2ccc(Br)cc2)[n+](C)c2ccccc21	0.6	0.9	+	2.6	2.6	4.7
COc1ccc(/C(C)=N/OC/C(O)=C(\C#N)c2nc3ccccc3[nH]2)cc1OC	0.7	2.6	i	10.8	15.7*	-6.2
CCCN1C=CC(=C/C=C(\C#N)C(=O)OCC)C=C1	0.5	-2.3	i	15.0	3.6	1.9
COc1cc(/C=C/C(=O)Nc2nnc(C(C)(C)C)s2)cc(OC)c1OC	1.1	-0.8	i	-1.2	6.1	31.3*
Cc1ccc(-c2noc(CCC(=O)Nc3cc(C)ccn3)n2)cc1	0.8	-6.4	i	28.8	4.4	-0.1
Cc1c(C(=O)c2ccc(F)cc2)c2ccccn2c1CCc1ccccn1	1.5	-1.5	i	9.3	4.9	9.0
CC(=O)C1=C(C)N=c2s/c(=C/c3ccc4c(c3)OCO4)c(=O)n2C1c1ccc(N(C)C)cc1 (stereo not given)	.	.	.	.	.	11.0
Nc1nccc(-c2nn(-c3ccc(Cl)cc3)ccc2=O)n1	.	-2.1	.	.	.	.
CCOC(=O)C1CCCN(C(=O)c2ccc(Cl)c(S(=O)(=O)N3CCCCC3)c2)C1 (stereo not given)	1.4	0.0	i	2.8	1.7	0.6

Source: PubChem BioAssay
